Test results published in ChEMBL document CHEMBL1127487, “Cyclic enkephalin analogs with exceptional potency at peripheral delta opioid receptors” (J Med Chem, 1994).
Where a SMILES comes first, the peptide text is derived from it. Bridges are numbered along the chain shown (N, C = ends). [ ]: non-standard residue; d: D form. dPen = CC(C)(S)[C@@H](N)C(=O)O

How the values were obtained:
Mu-type opioid receptor [1] = target: Mu-type opioid receptor (Cavia porcellus, UniProt P97266); experiment: Inhibitory concentration against electrically evoked contractions of guinea pig ileum longitudinal muscle-myenteric plexus; type: functional, tissue-based
Chain of Mu-type opioid receptor (Cavia porcellus, UniProt P97266) (P97266 whole entry): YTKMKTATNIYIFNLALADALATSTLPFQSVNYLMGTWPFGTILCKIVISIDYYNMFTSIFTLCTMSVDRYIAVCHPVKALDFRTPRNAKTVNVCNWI
Procedure, shortened: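 Longitudinal muscle-myenteric plexus strips from male Hartley guinea pigs (250–500 g) in oxygenated Krebs bicarbonate at 37 °C, 1-g tension. Transmural stimulation at 0.1 Hz, 0.4-ms pulses, supramaximal voltage. Cumulative agonist doses with 3 min contact each. Inhibition is relative to contraction height over the preceding 1 min.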

Mu-type opioid receptor [2] = target: Mu-type opioid receptor (Rattus norvegicus, UniProt P33535); experiment: Binding affinity towards mu opioid receptor was determined in rat brain using [3H]CTOP as radioligand; type: tissue-based
Chain of Mu-type opioid receptor (Rattus norvegicus, UniProt P33535) (P33535 whole entry): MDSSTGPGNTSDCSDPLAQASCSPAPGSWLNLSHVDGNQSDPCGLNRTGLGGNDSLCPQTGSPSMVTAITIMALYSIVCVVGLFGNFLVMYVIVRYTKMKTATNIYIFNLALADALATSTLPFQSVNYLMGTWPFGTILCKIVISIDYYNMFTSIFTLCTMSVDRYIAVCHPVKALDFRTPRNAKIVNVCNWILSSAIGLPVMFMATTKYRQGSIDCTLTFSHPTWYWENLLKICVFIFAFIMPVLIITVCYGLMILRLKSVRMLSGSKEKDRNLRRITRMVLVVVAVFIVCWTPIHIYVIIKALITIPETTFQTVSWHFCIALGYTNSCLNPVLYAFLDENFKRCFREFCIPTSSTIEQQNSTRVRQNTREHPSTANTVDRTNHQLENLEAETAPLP
Procedure, shortened: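 Rat brain membranes washed in 50 mM Tris-HCl pH 7.4, preincubated 30 min at 25 °C. Competition against 0.5 nM [3H]CTOP, 10 analog concentrations over an 800-fold range, in peptidase-inhibitor buffer with BSA. Incubation 3 h at 25 °C. Nonspecific binding defined by 10 μM naltrexone. Bound ligand filtered and counted; IC50 by nonlinear least-squares regression, at least three runs in duplicate.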

[3] = Selectivity ratio (GPI/MVD) of the compound; type: functional
Procedure, shortened: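 IC50 ratio GPI/MVD. GPI: guinea pig ileum strips, 1-g tension, 0.4-ms pulses. MVD: male ICR mouse vas deferens (25–40 g), Mg-free Krebs, 0.5-g tension, 2.0-ms pulses. Both tissues at 37 °C, 0.1 Hz, cumulative doses with 3 min contact. Hill-equation fit, ≥4 tissues each.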

[4] = system: Opioid receptors; mu & delta; experiment: Selectivity ratio (mu/delta) of the compound; type: protein assay
[5] = target: Delta-type opioid receptor (Mus musculus, UniProt P32300); experiment: Inhibitory concentration against delta opioid receptor of electrically induced smooth muscle contraction of mouse vas deferens; type: functional
Chain of Delta-type opioid receptor (Mus musculus, UniProt P32300) (P32300 whole entry): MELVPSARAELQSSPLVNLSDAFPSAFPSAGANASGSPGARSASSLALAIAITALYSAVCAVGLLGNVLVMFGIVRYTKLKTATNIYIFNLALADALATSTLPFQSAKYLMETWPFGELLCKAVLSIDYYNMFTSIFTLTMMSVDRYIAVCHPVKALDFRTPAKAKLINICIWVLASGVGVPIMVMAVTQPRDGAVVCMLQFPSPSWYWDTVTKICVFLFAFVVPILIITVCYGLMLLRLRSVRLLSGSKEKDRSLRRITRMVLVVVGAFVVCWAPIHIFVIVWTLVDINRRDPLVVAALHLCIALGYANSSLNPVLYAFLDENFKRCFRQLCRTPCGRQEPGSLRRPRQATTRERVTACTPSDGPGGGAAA

[6] = target: Delta-type opioid receptor (Rattus norvegicus, UniProt P33533); experiment: Binding affinity towards delta opioid receptor was determined in rat brain using [H]-[p-Cl-Phe4]-DPDPE as radioligand; type: tissue-based
Chain of Delta-type opioid receptor (Rattus norvegicus, UniProt P33533) (P33533 whole entry): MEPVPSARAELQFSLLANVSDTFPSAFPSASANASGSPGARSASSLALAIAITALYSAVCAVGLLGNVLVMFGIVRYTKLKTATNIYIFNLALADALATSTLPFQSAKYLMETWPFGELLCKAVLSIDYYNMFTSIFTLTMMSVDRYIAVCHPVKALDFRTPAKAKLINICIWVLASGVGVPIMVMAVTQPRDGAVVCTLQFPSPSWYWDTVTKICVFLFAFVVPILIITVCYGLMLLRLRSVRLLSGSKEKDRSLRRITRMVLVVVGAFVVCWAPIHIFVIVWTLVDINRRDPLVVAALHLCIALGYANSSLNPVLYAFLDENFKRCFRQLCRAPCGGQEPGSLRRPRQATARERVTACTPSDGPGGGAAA
Procedure, shortened: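 Rat brain membranes washed in 50 mM Tris-HCl pH 7.4, preincubated 30 min at 25 °C to strip endogenous peptides. Buffer contains BSA, bestatin, bacitracin, captopril and toluenesulfonyl fluoride. Incubation 3 h at 25 °C. Nonspecific binding with 10 μM naltrexone. Filtration, scintillation counting, nonlinear least-squares fit, n ≥ 6.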

| SMILES | IC50 (Mu-type opioid receptor [1]) [nM] | IC50 (Mu-type opioid receptor [2]) [nM] | Selectivity [3] | Selectivity [4] | IC50 [5] [nM] | IC50 [6] [nM] |
| --- | --- | --- | --- | --- | --- | --- |
| CC(C)[C@H](NC(=O)[C@H](CC(=O)O)NC(=O)[C@H](Cc1ccccc1)NC(=O)[C@@H](C)NC(=O)[C@@H](N)Cc1ccc(O)cc1)C(=O)N[C@H](C(=O)NCC(N)=O)C(C)C [DELTORPHIN C] | > 1500 |  |  |  |  |  |
| CC1(C)SSC[C@@H](C(=O)N[C@@H](Cc2ccccc2)C(=O)O)NC(=O)[C@H](Cc2ccccc2)NC(=O)CNC(=O)[C@@H]1NC(=O)[C@@H](N)Cc1ccc(O)cc1 (H-Y[dPen]GFCF-OH; disulfide 2-5) | 82.7 | 280 | 5100 | 200 | 0.016 | 1.4 |
| CC1(C)SSC[C@@H](C(=O)N[C@@H](Cc2ccccc2)C(=O)O)NC(=O)[C@H](Cc2ccc(Cl)cc2)NC(=O)CNC(=O)[C@@H]1NC(=O)[C@@H](N)Cc1ccc(O)cc1 | 36 | 83 | 470 | 160 | 0.076 | 0.51 |
| CC1(C)SSC[C@@H](C(=O)N[C@@H](Cc2ccccc2)C(=O)O)NC(=O)[C@H](Cc2ccc(Br)cc2)NC(=O)CNC(=O)[C@@H]1NC(=O)[C@@H](N)Cc1ccc(O)cc1 | 120 | 530 | 4300 | 530 | 0.028 | 1 |
| CC1(C)SSC[C@@H](C(=O)N[C@@H](Cc2ccccc2)C(=O)O)NC(=O)[C@H](Cc2ccc(I)cc2)NC(=O)CNC(=O)[C@@H]1NC(=O)[C@@H](N)Cc1ccc(O)cc1 | 640 | 1600 | 2100 | 1300 | 0.3 | 1.2 |
| CC1(C)SSC[C@@H](C(=O)N[C@@H](Cc2ccccc2)C(=O)O)NC(=O)[C@H](Cc2ccc(F)cc2)NC(=O)CNC(=O)[C@@H]1NC(=O)[C@@H](N)Cc1ccc(O)cc1 | 32 | 110 | 1100 | 160 | 0.028 | 0.71 |
